This passage reports IC50, ΔTm and Activity results from ChEMBL document CHEMBL5678818, “Discovery of potent SOS1 inhibitors that block RAS activation via disruption of the RAS-SOS1 interaction” (Proc Natl Acad Sci U S A, 2019).

Molecules are shown by their SMILES. Active and inactive are the calls of the source. No cut-off for these calls is given here. Bounds are passed on as bounds.

For one experiment, the system named is MOLM-13. Nature of the experiment: Antiproliferative activity against human MOLM-13 cells assessed as inhibition of cell viability incubated for 72 hrs by Cell Titer Glo assay. It is filed as functional, cell-based. The settings on record: MOLM-13, 72 h. (Cellular ATP, detected with luciferase, serves as a proxy for viable cell number.)
The target in experiment [1] is T1, Son of sevenless homolog 1 (Homo sapiens) (UniProt Q07889).
T1 sequence (whole entry): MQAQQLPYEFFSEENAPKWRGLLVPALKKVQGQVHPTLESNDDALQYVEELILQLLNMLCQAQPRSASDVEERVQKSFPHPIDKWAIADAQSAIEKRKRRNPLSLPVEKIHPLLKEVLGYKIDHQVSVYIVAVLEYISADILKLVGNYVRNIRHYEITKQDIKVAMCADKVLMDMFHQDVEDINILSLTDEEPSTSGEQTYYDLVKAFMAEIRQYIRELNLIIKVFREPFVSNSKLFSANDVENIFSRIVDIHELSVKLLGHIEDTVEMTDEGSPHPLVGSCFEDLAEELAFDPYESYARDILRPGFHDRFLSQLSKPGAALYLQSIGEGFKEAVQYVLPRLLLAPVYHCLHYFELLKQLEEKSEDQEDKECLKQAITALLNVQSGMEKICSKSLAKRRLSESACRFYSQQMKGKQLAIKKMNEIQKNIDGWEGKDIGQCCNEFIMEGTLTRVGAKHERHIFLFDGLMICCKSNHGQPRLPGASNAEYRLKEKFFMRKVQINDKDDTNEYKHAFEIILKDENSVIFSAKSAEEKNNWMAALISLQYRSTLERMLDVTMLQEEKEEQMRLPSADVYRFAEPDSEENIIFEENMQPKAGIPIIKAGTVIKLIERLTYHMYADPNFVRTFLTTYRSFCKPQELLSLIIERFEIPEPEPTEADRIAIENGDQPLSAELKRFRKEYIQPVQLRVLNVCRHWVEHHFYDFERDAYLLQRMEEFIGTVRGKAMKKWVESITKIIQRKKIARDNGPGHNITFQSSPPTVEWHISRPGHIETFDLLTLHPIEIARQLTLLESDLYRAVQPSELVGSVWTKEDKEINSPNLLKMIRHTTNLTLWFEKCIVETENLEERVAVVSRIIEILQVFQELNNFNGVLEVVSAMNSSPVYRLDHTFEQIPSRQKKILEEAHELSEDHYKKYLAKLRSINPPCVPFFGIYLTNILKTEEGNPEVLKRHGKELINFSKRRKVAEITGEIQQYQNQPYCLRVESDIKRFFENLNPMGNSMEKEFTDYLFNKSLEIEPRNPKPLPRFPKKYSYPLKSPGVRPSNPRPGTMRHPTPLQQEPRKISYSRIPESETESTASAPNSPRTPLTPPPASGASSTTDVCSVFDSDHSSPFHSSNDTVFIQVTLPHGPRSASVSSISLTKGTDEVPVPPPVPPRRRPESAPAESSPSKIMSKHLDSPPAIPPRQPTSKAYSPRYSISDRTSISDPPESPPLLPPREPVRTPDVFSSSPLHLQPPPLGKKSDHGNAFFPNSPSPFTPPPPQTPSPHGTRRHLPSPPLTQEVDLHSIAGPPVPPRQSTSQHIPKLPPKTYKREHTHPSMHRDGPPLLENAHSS
Nature of the experiment: Stabilization of N-terminal His10-tagged wild-type recombinant human SOS1 catalytic domain (564 to 1049 residues) expressed in Escherichia coli assessed as change in melting temperature at 100 uM with heating from 25 to 85 degreeC by thermal shift assay.

Experiment [2] concerns the target GTPase KRas (Homo sapiens) (UniProt P01116). Nature of the experiment: Stabilization of N-terminal His10-tagged wild-type recombinant human KRAS (1 to 169 residues) expressed in Escherichia coli assessed as change in melting temperature at 100 uM with heating from 25 to 85 degreeC by thermal shift assay.
Experiment [3] addresses Son of sevenless homolog 2 (Homo sapiens, UniProt Q07890). Put plainly: Inhibition of N-terminal His10-tagged wild-type recombinant human SOS2 catalytic domain (564 to 1043 residues) expressed in Escherichia coli assessed as reduction in KRAS G12C mutant activation preincubated for 10 mins with KRAS followed by SOS2 addition measured after 30 mins in presence of EDA-GTP-DY-647P1 by HTRF analysis. For orientation: Time-resolved FRET reads energy transfer from a long-lived donor to a nearby acceptor.

Another experiment deals with NCI-H358. Nature of the experiment: Antiproliferative activity against human NCI-H358 cells assessed as inhibition of cell viability incubated for 72 hrs by Cell Titer Glo assay. The conditions noted are these: NCI-H358, 72 h. The experiment is classed as functional, cell-based. In a few lines:
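NCI-H358 cells (KRAS G12C mutant) were sourced from ATCC.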

Experiment [4] addresses Epidermal growth factor receptor (Homo sapiens, UniProt P00533). Put plainly: Inhibition of human EGFR using biotin-aminohexyl-AEEEEYFELVAKKK as substrate preincubated for 15 mins followed by substrate/ATP addition measured after 20 mins by FRET assay.
In experiment [5] the test system is K562. Put plainly: Antiproliferative activity against human K562 cells assessed as inhibition of cell viability incubated for 72 hrs by Cell Titer Glo assay. The experiment is classed as functional, cell-based. The conditions noted are these: K562, 72 h. The procedure, abridged:
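K-562 cells (wild-type KRAS, sourced from ATCC) were tested for antiproliferative response.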

Experiment [6] addresses T2, Guanine nucleotide exchange factor DBS (Homo sapiens, UniProt O15068).
T2 sequence (O15068 whole entry): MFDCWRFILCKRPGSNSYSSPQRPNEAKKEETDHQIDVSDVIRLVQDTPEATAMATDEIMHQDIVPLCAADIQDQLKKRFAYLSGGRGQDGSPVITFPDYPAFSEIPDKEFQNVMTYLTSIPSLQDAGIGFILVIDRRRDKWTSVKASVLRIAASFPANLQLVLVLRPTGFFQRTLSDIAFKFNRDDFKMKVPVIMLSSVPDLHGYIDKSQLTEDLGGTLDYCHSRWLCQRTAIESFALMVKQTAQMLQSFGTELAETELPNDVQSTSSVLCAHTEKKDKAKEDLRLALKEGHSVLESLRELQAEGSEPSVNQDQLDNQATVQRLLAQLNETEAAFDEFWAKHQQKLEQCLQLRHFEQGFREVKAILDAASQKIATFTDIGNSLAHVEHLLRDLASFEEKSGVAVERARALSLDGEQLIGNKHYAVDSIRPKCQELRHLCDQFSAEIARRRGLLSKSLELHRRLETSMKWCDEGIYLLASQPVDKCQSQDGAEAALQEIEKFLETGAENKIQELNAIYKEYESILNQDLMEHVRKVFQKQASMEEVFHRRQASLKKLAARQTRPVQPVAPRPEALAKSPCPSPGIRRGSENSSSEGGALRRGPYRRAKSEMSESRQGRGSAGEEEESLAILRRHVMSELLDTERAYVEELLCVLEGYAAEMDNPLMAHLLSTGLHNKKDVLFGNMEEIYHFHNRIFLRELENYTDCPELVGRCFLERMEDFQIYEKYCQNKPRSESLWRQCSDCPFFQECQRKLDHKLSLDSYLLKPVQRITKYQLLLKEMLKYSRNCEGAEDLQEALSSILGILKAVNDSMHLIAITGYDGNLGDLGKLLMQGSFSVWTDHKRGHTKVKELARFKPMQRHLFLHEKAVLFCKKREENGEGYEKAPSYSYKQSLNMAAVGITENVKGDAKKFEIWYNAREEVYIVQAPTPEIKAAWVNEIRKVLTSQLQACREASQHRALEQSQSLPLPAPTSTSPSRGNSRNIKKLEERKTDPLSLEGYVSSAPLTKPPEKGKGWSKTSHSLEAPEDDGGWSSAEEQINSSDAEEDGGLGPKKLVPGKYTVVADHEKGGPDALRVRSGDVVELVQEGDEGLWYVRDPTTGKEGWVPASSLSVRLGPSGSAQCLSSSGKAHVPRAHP
Nature of the experiment: Inhibition of human DBS assessed as reduction in CDC42 activation preincubated for 1 min with CDC42 followed by DBS addition measured after 20 mins in presence of EDA-GTP-DY-647P1 by HTRF analysis.

Experiment [7] has as its system GTPase KRas (Homo sapiens), P01116 [G12C]. Put plainly: Stabilization of N-terminal GST-tagged recombinant human KRAS G12C mutant (1 to 169 residues) expressed in Escherichia coli assessed as change in melting temperature at 100 uM with heating from 25 to 85 degreeC by thermal shift assay.
In experiment [8] the target is T1, Son of sevenless homolog 1 (Homo sapiens). Nature of the experiment: Inhibition of SOS1 in human Calu-1 cells assessed as pERK level incubated for 24 hrs by HTRF analysis relative to control. Details: scale not given: the % may be the effect or the level left. The experiment is classed as cell-based.
Experiment [9] relates to SOS1-KRAS (Homo sapiens), Q07889+P01116 [G12C]. Put plainly: Binding affinity to N-terminal GST-tagged recombinant human KRAS G12C mutant (1 to 169 residues) expressed in Escherichia coli/N-terminal His10-tagged wild-type recombinant human SOS1 catalytic domain (564 to 1049 residues) expressed in Escherichia coli at 200 uM by STD-NMR analysis.
Experiment [10] relates to GTPase KRas (Homo sapiens), P01116 [G12C]. Nature of the experiment: Binding affinity to N-terminal GST-tagged recombinant human KRAS G12C mutant (1 to 169 residues) expressed in Escherichia coli at 200 uM by STD-NMR analysis.
Experiment [11] concerns the target T1, Son of sevenless homolog 1 (Homo sapiens). Put plainly: Binding affinity to N-terminal His10-tagged wild-type recombinant human SOS1 catalytic domain (564 to 1049 residues) expressed in Escherichia coli at 200 uM by STD-NMR analysis.
Experiment [12] is filed under the species Homo sapiens. Nature of the experiment: Stabilization of N-terminal His10-tagged recombinant human KRAS G12C/C118S mutant (1 to 169 residues) expressed in Escherichia coli/N-terminal His10-tagged wild-type recombinant human SOS1 catalytic domain (564 to 1049 residues) expressed in Escherichia coli by HTRF analysis. In a few lines: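 HTRF equilibrium-binding read-out of KRASG12C_C118S with SOS1cat, detected by fluorescently labelled antibodies including a terbium donor. Signal normalized with DMSO control as 100% and no-SOS1cat wells as 0%. Data are mean ± SD, n = 4.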

The species named for experiment [13] is Homo sapiens. Nature of the experiment: Stabilization of N-terminal His10-tagged recombinant human KRAS G12C/C118S mutant (1 to 169 residues) expressed in Escherichia coli/Series S C1 sensor chip-immobilized biotinylated N-terminal His10-tagged wild-type recombinant human SOS1 catalytic domain (564 to 1049 residues) expressed in Escherichia coli at 100 to 500 uM measured for 360 secs by SPR analysis. The conditions noted are these: dose 100-500 µM, time 360.0 sec. In a few lines: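 SOS1cat is immobilized on the chip, and 250 nM KRASG12C_C118S is flowed over with or without test compound. Compound alone at 100, 250 and 500 µM is also injected to gauge unspecific binding to SOS1cat. Buffer injection serves as the blank.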

The species entered for experiment [14] is Homo sapiens. Nature of the experiment: Stabilization of N-terminal His10-tagged 15N-labeled recombinant human KRAS G12C/C118S mutant (1 to 169 residues) expressed in Escherichia coli/N-terminal His10-tagged wild-type recombinant human SOS1 catalytic domain (564 to 1049 residues) expressed in Escherichia coli at 1 mM incubated for 30 mins by 2D-NMR analysis.

The test system of experiment [15] is Calu-1. Nature of the experiment: Antiproliferative activity against human Calu-1 cells assessed as inhibition of cell viability incubated for 72 hrs by Cell Titer Glo assay. The settings on record: Calu-1, 72 h. The experiment is classed as functional, cell-based.
Experiment [16] has as its system K562. Nature of the experiment: Effect on total ERK level in human K562 cells incubated for 60 mins by HTRF analysis. It is filed as functional, cell-based. The procedure, abridged:
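K-562 cells (wild-type KRAS) were sourced from ATCC. Cells were incubated with compound for 60 min, and total ERK was quantified alongside pERK.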

In another experiment the test system is KG-1. Put plainly: Antiproliferative activity against human KG-1 cells assessed as inhibition of cell viability incubated for 72 hrs by Cell Titer Glo assay. The experiment is classed as functional, cell-based.
A further experiment deals with THP-1. Put plainly: Antiproliferative activity against human THP-1 cells assessed as inhibition of cell viability incubated for 72 hrs by Cell Titer Glo assay. The experiment is classed as functional, cell-based.
Experiment [17] deals with Calu-1. Nature of the experiment: Effect on total ERK level in human Calu-1 cells incubated for 24 hrs by HTRF analysis. The experiment is classed as functional, cell-based. The procedure, abridged: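 Calu-1 cells carry two KRAS G12C alleles and were sourced from CLS. Total and pERK levels were both analyzed after compound treatment.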

For the compound `CNCc1ccccc1-c1csc([C@H](C)Nc2nc(C)nc3cc(OC)c(OC)cc23)c1` [BAY-294], the half-inhibitory concentration (IC50) (in general, the point on the concentration scale where inhibition reaches its midpoint) is 7.57 µM with MOLM-13; more than 20 µM in experiment [3]; 3.39 µM in the experiment on NCI-H358; more than 20 µM in [4]; 7.5 µM in the experiment on K562 [5]; more than 20 µM in experiment [6]. In addition, the ΔTm (usually the change in melting temperature against a reference sample) was 0.28 °C in experiment [1], -0.05 °C in experiment [2] and -0.6 °C in experiment [7].
Turning to `C=CC(=O)N1CC(N2CCN(C(=O)CNc3cc(C4(C)CC4)c(Cl)cc3O)CC2)C1`, in experiment [8], the Activity came to 50%.
As to `NCc1nn(-c2ccccc2)c2c1CCC2`, the outcome (in experiment [9]; in the experiment listed under Homo sapiens [12]; in the experiment listed under Homo sapiens [13]; in the experiment listed under Homo sapiens [14]) was Active. Also, the outcome in [10] and in experiment [11] was inactive.
`CNCc1ccccc1-c1csc(C(C)Nc2nc(C)nc3cc(OC)c(OC)cc23)c1` (centres undefined): the results for the ΔTm in experiment [1], in [2] and in experiment [7] were 2.96 °C, -0.67 °C and -0.57 °C, respectively. Moreover, the IC50 in the experiment with Calu-1 [15] was 2.05 µM; in experiment [3], more than 20 µM; in the experiment on NCI-H358 it was 2.66 µM; in [4], more than 20 µM; in the experiment with K562 [5], 1.1 µM; in experiment [6] it was more than 20 µM. The outcome with K562 [16] and with Calu-1 [17] was inactive. Also, the result in the experiment on KG-1 and with THP-1 was Active.
